Source: publication PMC8269116 (Journal of psychopharmacology (Oxford, England), 2019)
Values joined by “and” are separate entries in the source; they are usually repeats but may differ in a detail not shown here. Identical values can stand only once. Like-named read-outs stand apart in the source and are kept apart here.

Assays:
[1] = target: rat TAAR1 (Rattus norvegicus, UniProt Q923Y9); assay: Radioligand binding, [3H]RO5166017 displacement
[2] = target: T1, α2 adrenergic receptor (α2A) (Homo sapiens, UniProt P08913); assay: Radioligand binding, [3H]rauwolscine displacement
T1 sequence (P08913 1-465): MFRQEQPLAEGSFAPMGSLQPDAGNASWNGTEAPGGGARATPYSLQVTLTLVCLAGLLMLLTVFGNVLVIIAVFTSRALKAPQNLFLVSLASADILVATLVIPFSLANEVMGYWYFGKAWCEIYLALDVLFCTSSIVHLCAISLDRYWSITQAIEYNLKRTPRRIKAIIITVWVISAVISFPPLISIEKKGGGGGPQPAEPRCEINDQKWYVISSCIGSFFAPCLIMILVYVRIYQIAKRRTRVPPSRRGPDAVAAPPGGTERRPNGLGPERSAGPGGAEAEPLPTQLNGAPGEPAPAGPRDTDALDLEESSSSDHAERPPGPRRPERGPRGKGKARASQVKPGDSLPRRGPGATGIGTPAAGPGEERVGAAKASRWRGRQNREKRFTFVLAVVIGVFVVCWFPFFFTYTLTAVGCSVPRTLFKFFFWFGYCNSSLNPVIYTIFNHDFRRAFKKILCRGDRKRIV

[3] = target: T2, DAT (Homo sapiens, UniProt Q01959); assay: Radioligand binding, [3H]WIN35,428 displacement
T2 sequence (Q01959 whole entry): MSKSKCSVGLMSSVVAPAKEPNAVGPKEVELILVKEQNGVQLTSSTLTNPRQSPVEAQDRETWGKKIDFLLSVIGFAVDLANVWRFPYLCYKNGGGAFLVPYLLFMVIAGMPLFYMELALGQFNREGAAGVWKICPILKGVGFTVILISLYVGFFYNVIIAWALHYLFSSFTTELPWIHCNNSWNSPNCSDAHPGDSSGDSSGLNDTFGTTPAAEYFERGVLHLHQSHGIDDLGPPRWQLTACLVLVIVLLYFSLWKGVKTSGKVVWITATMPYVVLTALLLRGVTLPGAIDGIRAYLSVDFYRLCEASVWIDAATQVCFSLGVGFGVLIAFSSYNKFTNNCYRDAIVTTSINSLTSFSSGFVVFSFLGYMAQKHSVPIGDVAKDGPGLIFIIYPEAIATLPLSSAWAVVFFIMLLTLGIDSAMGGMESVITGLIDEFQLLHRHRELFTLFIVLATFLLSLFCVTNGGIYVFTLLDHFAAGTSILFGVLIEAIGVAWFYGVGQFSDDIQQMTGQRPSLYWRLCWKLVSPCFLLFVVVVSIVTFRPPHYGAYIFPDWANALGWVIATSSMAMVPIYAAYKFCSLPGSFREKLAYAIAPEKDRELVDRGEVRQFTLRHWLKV

[4] = target: T3, 5-HT1A receptor (Homo sapiens, UniProt P08908); assay: Radioligand binding, [3H]8-hydroxy-2-
T3 sequence (P08908 1-422): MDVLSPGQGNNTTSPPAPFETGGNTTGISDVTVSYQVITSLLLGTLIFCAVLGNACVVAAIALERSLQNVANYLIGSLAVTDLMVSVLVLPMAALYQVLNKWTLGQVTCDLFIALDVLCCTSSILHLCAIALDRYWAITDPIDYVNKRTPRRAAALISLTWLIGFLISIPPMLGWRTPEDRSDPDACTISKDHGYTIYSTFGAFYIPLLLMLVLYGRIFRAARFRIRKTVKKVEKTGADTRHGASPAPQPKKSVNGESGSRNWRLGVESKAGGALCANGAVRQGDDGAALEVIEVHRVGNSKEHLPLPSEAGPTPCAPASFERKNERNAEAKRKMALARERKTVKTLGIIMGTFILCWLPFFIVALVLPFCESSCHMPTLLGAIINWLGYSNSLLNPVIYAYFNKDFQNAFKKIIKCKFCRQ

[5] = target: mouse TAAR1 (Mus musculus, UniProt Q923Y8); assay: Radioligand binding, [3H]RO5166017 displacement
Sequence of mouse TAAR1 (Q923Y8 whole entry): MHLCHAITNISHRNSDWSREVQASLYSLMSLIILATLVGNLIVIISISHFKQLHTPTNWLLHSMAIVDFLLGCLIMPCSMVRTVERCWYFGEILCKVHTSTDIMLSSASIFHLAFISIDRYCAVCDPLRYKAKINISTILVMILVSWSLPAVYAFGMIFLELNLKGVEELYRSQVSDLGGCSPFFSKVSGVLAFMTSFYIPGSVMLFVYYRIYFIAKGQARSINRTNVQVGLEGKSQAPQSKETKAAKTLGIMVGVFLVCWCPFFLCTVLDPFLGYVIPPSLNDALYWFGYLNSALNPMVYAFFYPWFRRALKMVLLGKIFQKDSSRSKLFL

[6] = target: T2, DAT; assay: [3H]dopamine uptake inhibition in HEK 293 cells overexpressing human DAT; assay type: cell-based; conditions: for DAT/SERT ratio: 1/DAT IC50 : 1/SERT IC50, mean and 95% confidence interval
[7] = target: 5-HT2A receptor (Homo sapiens, UniProt P28223); assay: Radioligand binding, [3H]ketanserin displacement
Sequence of 5-HT2A receptor (P28223 whole entry): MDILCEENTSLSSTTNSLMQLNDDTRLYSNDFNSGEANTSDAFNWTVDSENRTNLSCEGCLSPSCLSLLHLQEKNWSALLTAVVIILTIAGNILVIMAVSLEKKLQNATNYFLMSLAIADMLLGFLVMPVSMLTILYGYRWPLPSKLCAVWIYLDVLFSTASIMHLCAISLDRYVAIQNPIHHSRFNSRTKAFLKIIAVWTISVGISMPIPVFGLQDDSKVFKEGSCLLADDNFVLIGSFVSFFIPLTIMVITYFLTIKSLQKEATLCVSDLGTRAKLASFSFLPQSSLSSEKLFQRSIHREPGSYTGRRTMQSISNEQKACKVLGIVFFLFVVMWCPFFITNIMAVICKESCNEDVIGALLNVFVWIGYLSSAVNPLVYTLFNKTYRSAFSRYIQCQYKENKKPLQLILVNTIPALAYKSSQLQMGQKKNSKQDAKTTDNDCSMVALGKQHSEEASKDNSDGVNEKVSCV

[8] = target: T4, α1 adrenergic receptor (α1A) (Homo sapiens, UniProt P35348); assay: Radioligand binding, [3H]prazosin displacement
T4 sequence (P35348 1-466): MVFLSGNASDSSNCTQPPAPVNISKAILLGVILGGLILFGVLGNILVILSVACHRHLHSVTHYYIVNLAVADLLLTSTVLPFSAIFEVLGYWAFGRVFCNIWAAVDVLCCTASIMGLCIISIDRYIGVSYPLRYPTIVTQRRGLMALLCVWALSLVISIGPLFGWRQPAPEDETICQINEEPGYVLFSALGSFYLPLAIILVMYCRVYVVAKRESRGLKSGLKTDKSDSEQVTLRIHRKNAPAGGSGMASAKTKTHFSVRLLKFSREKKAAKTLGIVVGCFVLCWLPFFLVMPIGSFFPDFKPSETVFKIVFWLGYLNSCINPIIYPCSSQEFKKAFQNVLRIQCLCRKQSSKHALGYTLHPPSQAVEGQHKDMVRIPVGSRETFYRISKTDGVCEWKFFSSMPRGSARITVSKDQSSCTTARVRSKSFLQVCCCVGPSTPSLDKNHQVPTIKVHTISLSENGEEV

[9] = target: human 5-HT transporter (SERT) (Homo sapiens, UniProt P31645); assay: [3H]5-HT uptake inhibition in HEK 293 cells overexpressing human SERT; assay type: cell-based
Sequence of human 5-HT transporter (SERT) (P31645 whole entry): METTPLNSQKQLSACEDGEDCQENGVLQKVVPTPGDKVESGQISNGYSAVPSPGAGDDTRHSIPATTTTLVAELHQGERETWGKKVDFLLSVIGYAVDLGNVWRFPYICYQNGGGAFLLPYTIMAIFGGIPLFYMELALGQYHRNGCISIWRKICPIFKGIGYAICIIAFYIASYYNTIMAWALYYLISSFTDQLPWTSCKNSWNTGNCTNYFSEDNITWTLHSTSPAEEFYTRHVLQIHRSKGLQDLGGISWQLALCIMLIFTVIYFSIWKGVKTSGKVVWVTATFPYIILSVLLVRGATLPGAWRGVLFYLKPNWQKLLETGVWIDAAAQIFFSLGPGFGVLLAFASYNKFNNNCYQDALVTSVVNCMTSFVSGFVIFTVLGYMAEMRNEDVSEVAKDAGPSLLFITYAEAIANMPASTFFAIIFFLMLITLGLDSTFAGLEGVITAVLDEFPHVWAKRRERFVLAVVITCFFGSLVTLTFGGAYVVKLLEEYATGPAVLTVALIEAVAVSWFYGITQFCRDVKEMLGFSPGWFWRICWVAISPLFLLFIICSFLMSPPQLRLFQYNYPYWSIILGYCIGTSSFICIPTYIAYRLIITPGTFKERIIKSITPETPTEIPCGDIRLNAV

[10] = target: T5, NET (Homo sapiens, UniProt P23975); assay: Radioligand binding, N-methyl-[3H]nisoxetine displacement
T5 sequence (P23975 whole entry): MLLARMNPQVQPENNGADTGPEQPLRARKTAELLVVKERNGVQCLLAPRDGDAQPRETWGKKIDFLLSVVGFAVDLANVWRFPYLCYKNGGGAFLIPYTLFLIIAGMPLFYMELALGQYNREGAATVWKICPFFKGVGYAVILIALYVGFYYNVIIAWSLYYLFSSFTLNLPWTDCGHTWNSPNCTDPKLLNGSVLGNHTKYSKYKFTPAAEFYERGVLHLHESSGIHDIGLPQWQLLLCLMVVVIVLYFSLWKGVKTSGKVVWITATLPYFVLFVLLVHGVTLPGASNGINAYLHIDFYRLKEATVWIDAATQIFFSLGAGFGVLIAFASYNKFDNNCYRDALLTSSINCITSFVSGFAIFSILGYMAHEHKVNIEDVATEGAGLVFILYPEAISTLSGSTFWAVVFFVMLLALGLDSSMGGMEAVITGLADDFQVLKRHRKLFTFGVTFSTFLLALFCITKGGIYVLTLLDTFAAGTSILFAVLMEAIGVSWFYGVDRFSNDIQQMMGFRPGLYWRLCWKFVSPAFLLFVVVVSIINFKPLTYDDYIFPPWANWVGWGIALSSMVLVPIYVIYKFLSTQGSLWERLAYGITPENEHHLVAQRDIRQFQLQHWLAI

[11] = target: T6, 5-HT2C receptor (Homo sapiens, UniProt P28335); assay: biochemical; assay type: binding
T6 sequence (P28335 33-458): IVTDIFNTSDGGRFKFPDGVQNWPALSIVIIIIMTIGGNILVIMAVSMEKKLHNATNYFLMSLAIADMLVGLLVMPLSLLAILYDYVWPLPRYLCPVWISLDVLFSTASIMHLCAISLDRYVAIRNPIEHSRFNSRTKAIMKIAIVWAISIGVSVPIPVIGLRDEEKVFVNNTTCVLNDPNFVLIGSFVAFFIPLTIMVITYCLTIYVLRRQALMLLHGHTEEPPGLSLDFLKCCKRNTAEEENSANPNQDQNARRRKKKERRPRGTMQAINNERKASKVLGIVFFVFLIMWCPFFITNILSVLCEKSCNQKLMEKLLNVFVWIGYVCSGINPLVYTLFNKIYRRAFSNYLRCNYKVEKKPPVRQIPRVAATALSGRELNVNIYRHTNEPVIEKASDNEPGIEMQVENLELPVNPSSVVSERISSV

[12] = target: dopamine D2 receptors (Homo sapiens, UniProt P14416); assay: Radioligand binding, [3H]spiperone displacement
Sequence of dopamine D2 receptors (P14416 whole entry): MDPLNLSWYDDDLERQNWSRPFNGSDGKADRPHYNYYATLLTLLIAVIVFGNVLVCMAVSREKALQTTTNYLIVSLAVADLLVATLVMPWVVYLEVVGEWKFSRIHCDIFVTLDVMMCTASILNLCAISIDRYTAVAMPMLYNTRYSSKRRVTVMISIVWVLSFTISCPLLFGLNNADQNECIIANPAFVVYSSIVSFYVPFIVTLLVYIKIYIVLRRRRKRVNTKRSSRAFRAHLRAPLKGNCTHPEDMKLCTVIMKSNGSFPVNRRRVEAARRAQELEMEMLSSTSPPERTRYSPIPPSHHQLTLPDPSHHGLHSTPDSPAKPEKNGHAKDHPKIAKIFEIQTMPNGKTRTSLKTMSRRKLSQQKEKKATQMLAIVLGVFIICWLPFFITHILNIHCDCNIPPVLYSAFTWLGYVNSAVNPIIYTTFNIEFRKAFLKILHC

[13] = target: T7, human TAAR1 (Homo sapiens, UniProt Q96RJ0); assay: Human TAAR1 activation, cAMP assay in HEK 293 cells; assay type: cell-based
T7 sequence (Q96RJ0 1-339): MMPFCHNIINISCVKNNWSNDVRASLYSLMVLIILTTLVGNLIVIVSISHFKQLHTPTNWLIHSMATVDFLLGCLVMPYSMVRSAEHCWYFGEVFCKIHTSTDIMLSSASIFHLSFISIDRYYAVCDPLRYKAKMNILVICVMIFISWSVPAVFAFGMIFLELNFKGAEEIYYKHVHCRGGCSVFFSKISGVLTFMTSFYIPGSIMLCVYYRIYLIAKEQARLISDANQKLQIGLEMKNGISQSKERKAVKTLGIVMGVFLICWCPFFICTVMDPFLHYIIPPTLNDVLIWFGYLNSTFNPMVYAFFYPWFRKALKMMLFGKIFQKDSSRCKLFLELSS
In short: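 Recombinant HEK 293 cells expressing human TAAR1 were pelleted, resuspended, seeded at 80,000/well and incubated 20 h at 37 °C. After a PBS wash, the cells were preincubated 60 min at 37 °C in KRB with 1 mM IBMX. Test compound (300 pM–30 μM, duplicate), β-phenylethylamine (maximal response) or basal control was added for 40 min at 37 °C. Cells were lysed 120 min at RT with Ru-cAMP Alexa700 anti-cAMP antibody mix, and fluorescence was read against a per-plate cAMP standard curve (0.13 nM–10 μM).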

[14] = target: SERT (Homo sapiens, UniProt P31645); assay: Radioligand binding, [3H]citalopram displacement
Sequence of SERT (P31645 whole entry): as the sequence (P31645 whole entry) above

[15] = ref Lopez-Arnau et al., 2013, cited from earlier work
[16] = target: T5, NET; assay: [3H]norepinephrine uptake inhibition in HEK 293 cells overexpressing human NET; assay type: cell-based
[17] = rat plasma, subcutaneous methylone; ref Elmore et al., 2017; cited from earlier work
[18] = after subcutaneous injection of methylone; ref Stefkova et al., 2017; cited from earlier work
[19] = healthy human subjects, oral MDMA; ref Schmid et al., 2016; cited from earlier work
[20] = target: human 5-HT2B receptor (Homo sapiens, UniProt P41595); assay: 5-HT2B receptor activation, FLIPR calcium assay in HEK 293 cells; assay type: cell-based
Sequence of human 5-HT2B receptor (P41595 whole entry): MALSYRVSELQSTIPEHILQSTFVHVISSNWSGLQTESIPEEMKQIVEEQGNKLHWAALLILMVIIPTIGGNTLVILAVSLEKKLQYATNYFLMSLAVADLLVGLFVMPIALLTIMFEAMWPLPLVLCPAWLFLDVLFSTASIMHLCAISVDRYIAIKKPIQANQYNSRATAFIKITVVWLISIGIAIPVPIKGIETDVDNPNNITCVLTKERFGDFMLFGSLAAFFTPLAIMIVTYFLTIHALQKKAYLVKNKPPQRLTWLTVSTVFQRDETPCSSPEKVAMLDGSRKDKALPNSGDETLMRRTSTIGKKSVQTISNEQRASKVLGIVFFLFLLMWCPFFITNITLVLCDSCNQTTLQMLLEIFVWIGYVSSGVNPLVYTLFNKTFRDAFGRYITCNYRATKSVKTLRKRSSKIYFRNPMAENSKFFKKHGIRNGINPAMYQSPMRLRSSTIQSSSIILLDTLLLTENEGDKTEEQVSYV

Sequence of rat TAAR1 (Q923Y9 whole entry): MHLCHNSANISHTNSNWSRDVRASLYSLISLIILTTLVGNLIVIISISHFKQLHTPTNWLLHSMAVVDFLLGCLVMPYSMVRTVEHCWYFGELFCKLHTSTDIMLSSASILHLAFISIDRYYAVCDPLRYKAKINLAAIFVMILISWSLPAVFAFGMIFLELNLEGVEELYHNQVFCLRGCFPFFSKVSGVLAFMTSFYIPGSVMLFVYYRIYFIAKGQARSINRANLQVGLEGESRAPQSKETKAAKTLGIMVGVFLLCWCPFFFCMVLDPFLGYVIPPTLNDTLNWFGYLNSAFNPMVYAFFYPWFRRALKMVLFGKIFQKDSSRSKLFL

SMILES	DAT/SERT ratio [6]	Ki [1] [µM]	Ki [2] [µM]	Ki [3] [µM]	Ki [4] [µM]	Ki [5] [µM]	IC50 [6] [µM]	Ki [7] [µM]	IC50 [16] [µM]	Ki [8] [µM]	IC50 [9] [µM]	Ki [10] [µM]	Ki [12] [µM]	Ki [14] [µM]	also measured
COc1cc(CC(C)N)ccc1O (stereo not shown) [HMA, 4-hydroxy-3-methyoxyamphetamine]	270 (96–830)														Ki ([1]; read-out: TAAR1rat Ki, mean±SD, n=3): 0.15 ± 0.02 µM; Ki ([2]; read-out: α2A Ki, mean±SD, n=3): > 4.7 µM; Ki ([3]; read-out: DAT Ki, mean±SD, n=3): > 8.5 µM; Ki ([4]; read-out: 5-HT1A Ki, mean±SD, n=3): > 18 µM; Ki ([5]; read-out: TAAR1mouse Ki, mean±SD, n=3): 0.05 ± 0.02 µM; maximum dopamine transporter inhibition ([6]; partial inhibition of dopamine uptake): 66%; Ki ([7]; read-out: 5-HT2A Ki, mean±SD, n=3): > 12 µM; Ki ([8]; read-out: α1A Ki, mean±SD, n=3): > 9.5 µM; IC50 ([9]; read-out: SERT IC50, 5-HT uptake inhibition, mean and 95% confidence interval): 35 µM; Ki ([10]; read-out: NET Ki, mean±SD, n=3): > 8.8 µM; Ki ([11]; read-out: 5-HT2c Ki, mean±SD, n=3): > 5.1 µM; Ki ([12]; read-out: D2 Ki, mean±SD, n=3): > 13 µM; EC50 ([13]; read-out: human TAAR1 activation EC50): 10.4 µM and 10 µM; human TAAR1 activation efficacy ([13]; β-phenylethylamine as maximal response): 51 ± 12%; Ki ([14]; read-out: SERT Ki, mean±SD, n=3): > 7.4 µM
CNC(C)C(=O)c1ccc2c(c1)OCO2 (stereo not shown) [Methylone, 3,4-methylenedioxymethcathinone, reference compound]	2.7 (1.9–3.8)	> 5	> 5	2.3 ± 0.1	> 17	> 4.7	6.6	> 12	0.56	> 9.5	18	> 8.7	> 13	> 7.5	Tmax ([15]; 15 mg/kg oral dose): 30 min; Tmax ([15]; 30 mg/kg oral dose): 60 min; time at which Cmax was reached [17]: 15 min; brain vs. serum concentration, times higher [18]: approximately five; time of maximum brain and serum concentrations [18]: 30 min; Ki [11]: > 14 µM
CC(N)Cc1ccc2c(c1)OCO2 (stereo not shown) [MDA, 3,4-methylenedioxyamphetamine, reference compound]		0.22 ± 0.03	2.6 ± 0.1	> 8.5	9 ± 0.8	0.18 ± 0.03	17	3.2 ± 0.8	0.38	8.8 ± 0.6	4.3	> 8.8	> 13	> 7.4	Cmax as % of the Cmax of MDMA [19]: 4–8%; EC50 [20]: 0.2 ± 0.01 µM; 5-HT2B receptor activation efficacy ([20]; relative to 5-HT activity defined as 100%): 51 ± 7%
